# Screening data from PubChem.
# Rows were chosen to be rich in hits. Some 12% of all compounds tested hit in one or more screens of this group.
# Dynein transport: inhibitors of GR-EGFP nuclear translocation, primary screen, dynein cargo transport inhibitor project, imaging, high-content, 3617.4 mouse cells. actives 0.47% (n = 220,000). test concentration mostly 20 µM; stimulated with dexamethasone, 1 µM; hits give low values. z-score, hits read low. AID 1381, 2008;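 active = plate z-score of nuclear minus cytoplasmic receptor signal below a set negative limit, without overly bright fluorescence or cell loss, cut at about -3.5 in these data, passing the limit was not always enough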;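 also: z-score of nuclear minus cytoplasmic ring GR-EGFP intensity difference per well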
#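 Also added: dexamethasone, 1.0 µM final. Medium: tet-free, stripped-serum medium. Detection: fixed, Hoechst-stained cells imaged at 10x for EGFP. Read-out: nuclear-to-cytoplasmic GR-EGFP distribution per well. Times: induction 48 h, compound 1 h, agonist 30 min.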
# Autophagy mod: autophagy modulators in MEF cells, primary screen, imaging, high-content, MEF GFP-LC3 | MEF GFP-LC3 puncta imaging; test concentration mostly 10 µM | calls only at 10 µM (by protocol) | actives 0.98% (n = 190,000);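 active = percentage of spot-positive cells more than 3 SD above its plate mean, without a fluorescence outlier flag or 80% toxicity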;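 also: spot-positive cell cutoff set from DMSO-treated cells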
# MT stabilizer: microtubule stabilizers in HeLa cells, primary screen, imaging, high-content imaging; HeLa tubulin immunostaining HCS, 24 h; share of cells brighter than vehicle mean+2SD; % tubulin-high responders, % at 10 µM; actives 0.83% (n = 200,000);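 active = plate Z-score above 3 for both tubulin-high and condensed-nucleus cell shares, with cell loss under 80%, at 10 µM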;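 also: anti alpha tubulin signal scored within the nucleus-defined area of each cell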
# L major viab: Leishmania major promastigote growth inhibition, primary screen | Leishmania major promastigotes, resazurin fluorescence viability | inhibition, % at 10 µM | actives 9% (n = 200,000) | AID 1063, 2008; in the data active = inhibition above about 50%;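 also: promastigotes grown with compound for 44 hours at 28 °C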
# CHOP inh: inhibitors of CHOP promoter induction, primary screen, cell-based, unfolded protein response, luciferase reporter; CHO-K1 CHOP-promoter luciferase, tunicamycin-induced, 15-18 h; inhibition, % at 10 µM; actives 3.8% (n = 220,000); AID 2732, 2010;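 active = compounds that reduced the stress-induced luciferase reporter signal by more than about 70% of percent inhibition, limit read from the data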;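 also: 0% = tunicamycin plus vehicle and 100% = wells without tunicamycin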
# b-catenin transl: modulators of beta-catenin nuclear translocation, primary screen, imaging, HeLa cells, immunofluorescence, high-content; nuclear translocation activity, % at 5 µM; actives 0.3% (n = 190,000); AID 1665, 2009;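 active = nuclear translocation activity above 50% at 5 µM, with a well cell count of 50 or more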;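 also: per-cell ratio of nuclear to cytoplasmic median beta-catenin stain intensity; plate controls were DMSO negative control for no effect and GSK-3 inhibitor IX positive control for full effect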
#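 test system = HeLa cells, endogenous beta-catenin | dosing = single 5 µM dose plus 0.02–20 µM confirmation series | times = compound treatment 24 h, 37°C, 5% CO2 | technique = beta-catenin immunofluorescence imaging with DAPI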
# * hit, by the source's call; i = inactive; x = no result given; + = active, no number.
SMILES,Dynein transport,Autophagy mod,MT stabilizer,L major viab,CHOP inh,b-catenin transl
Cc1cc(-c2nnc(CSc3nnc(NC(=O)c4ccc(C(C)(C)C)cc4)s3)o2)ccc1[N+](=O)[O-],-0.16,x,x,x,35,-1
COc1ccc2[nH]c3c(c2c1)CCn1c-3nc2ccccc2c1=O,0.28,i,3,2,71*,1
COc1cc(NC(=O)c2cccs2)c(OC)cc1NC(=O)c1ccco1,0.25,i,3,-3,0,1
COc1ccc(/C=C/C(=O)c2ccccc2)c(OC)c1,-0.057,i,5,74*,-19,-2
N=C1C(c2ccccc2)=C(O)CN1c1cccc(S(=O)(=O)N2CCCCC2)c1,-0.31,x,x,x,-2,1
N#Cc1ccsc1NC(=O)CN1CCCCCC1,-0.22,i,3,59*,18,x
CCC(CC)NC(=O)Nc1cccc(C)c1C,-0.51,i,2,3,0,2
COc1ccc(C(=O)N/N=C/c2ccc(SC)cc2)cc1,-0.58,i,2,-5,-10,x
Cn1nccc1C(=O)OCC(=O)Nc1nc(-c2ccccc2)cs1,0.4,i,3,28,54,-1
Cc1cccc(Sc2c([N+](=O)[O-])ncn2C)c1,-0.5,i,3,93*,-19,0
COc1cc(/C=C/C(=O)c2ccc(Cl)s2)cc(OC)c1O,-4*,i,3,100*,18,x
Fc1ccc(N/N=C/c2cccnc2)c(F)c1,0.56,i,3,22,-20,-2
CNC(=O)CN(c1cc(OCCOC)c(Cl)cc1Cl)S(=O)(=O)c1ccc(OC)cc1,-0.31,i,16*,-1,-15,-2
CN1CCN(c2nc(-c3ccccc3)cc(C(F)(F)F)n2)CC1,0.58,i,4,1,43,x
CC(=O)Nc1ccc(NC(=O)C(C)N2CCN(S(=O)(=O)c3ccc(C)cc3)CC2)cc1 (stereo unspecified),-1.2,i,3,-4,20,-4
Cc1ccc(SCCC(=O)OCC(=O)NCC2CCCCC2)cc1,-0.28,i,4,1,15,1
O=C(Nc1ncccn1)c1cc([N+](=O)[O-])cc([N+](=O)[O-])c1,-0.75,i,6,99*,-9,-2
c1ccc(Nc2nc(NCC3CCCO3)c3ccccc3n2)cc1 (stereo unspecified),-0.085,i,4,99*,34,0
CC1(C)CNc2cc(N)ccc2S1,-0.18,i,6,1,2,1
O=C1COc2ccc(C(=O)COC(=O)CNC(=O)c3ccco3)cc2N1,-0.17,i,4,-10,-7,0
COc1ccc(NS(=O)(=O)c2ccc(C)c(NC(=O)NC3CCCCC3)c2)cc1,-0.18,i,5,99*,3,0
Cc1ccc2cc(/C=N/NC(=O)c3ccccc3[N+](=O)[O-])c(Cl)nc2c1,0.25,i,2,19,26,0
Cc1cccc(NC(=S)N(CCCN2CCCC2)Cc2cccn2Cc2ccc(Cl)cc2)c1,1.1,i,3,98*,-37,0
O=C(COC(=O)c1cc(S(=O)(=O)N2CCOCC2)ccc1Cl)Nc1ccc2c(c1)OCO2,0.4,i,2,-4,-6,0
Cc1ccc(S(=O)(=O)N2CCN(c3nc4ccccc4nc3-n3nc(C)cc3C)CC2)cc1,1.8,i,4,20,73*,2
SMILES,Dynein transport,Autophagy mod,MT stabilizer,L major viab,CHOP inh,b-catenin transl
Cc1ccccc1NS(=O)(=O)c1cc(C(=O)N2CCc3ccccc3C2)ccc1C,-1.3,i,3,88*,6,2
OC(COc1ccc(Br)cc1)CN1CCOCC1 (stereo unspecified),0.33,i,4,-2,13,-2
CCN(CC)S(=O)(=O)c1csc(C(=O)NCc2ccccc2)c1,0.5,i,1,5,9,x
O=C(Nc1nnc(SCc2ccc(F)cc2)s1)C1CC(=O)N(Cc2ccccc2)C1 (stereo unspecified),-0.54,i,3,54*,28,-1
C=CCN(CC=C)S(=O)(=O)c1ccc(NC(=S)NC(=O)Cc2ccc(OC)cc2)cc1,3.4,i,2,62*,62,0
CC(C)CCn1c(=O)c2ccccc2n2c(CN3CCCC3)nnc12,0.23,i,4,4,-4,-2
CCc1nnc(NC(=O)CSc2nnc3c(C)cc4c(C)ccc(C)c4n23)s1,-0.99,i,20*,-8,-9,63*
CCN1CCN(Cc2c(C)[nH]c3ccc(OC)cc3c2=O)CC1,-0.11,i,2,-4,-2,1
C=CCc1ccc(OCCCCN2CC(C)CC(C)C2)c(OC)c1 (stereo unspecified),0.48,i,6,96*,-5,1
CC1CC(C)CN(S(=O)(=O)N2CCC(C(=O)NCCC3=CCCCC3)CC2)C1 (stereo unspecified),1.6,i,3,12,30,-1
Cc1ccc(NC(=S)N(CCN(C)C)C(C)c2ccco2)c(C)c1 (stereo unspecified),0.21,x,x,x,7,-1
COc1cc(C(=O)Oc2ccccc2/C=N/NC(=O)c2ccc(C)cc2)cc(OC)c1OC,-0.53,i,2,76*,6,0
N#C/C(=C\C1=C(N2CCOCC2)C(=C\c2ccc(Cl)cc2)/CC1)C(=O)Nc1ccccc1F,1.5,+,17,13,34,39
O=C(Oc1ccc(Br)cc1C(=O)/C=C/c1ccccc1F)c1ccco1,-5.8*,i,2,100*,x,x
COc1ccc(S(C)(=O)=O)cc1S(C)(=O)=O,0.074,i,4,-2,-15,x
Cc1onc(-c2ccccc2)c1C(=O)n1nnc2ccccc21,-2.2,i,2,-2,-43,x
CSc1ccc(/C=C/C(=O)NC(=O)c2ccccc2O)cc1,0.88,i,1,-7,-6,0
Cc1cc(C)c(S(C)(=O)=O)c(N(C)N)n1,-0.94,i,3,0,3,0
CC(C)CCNC1=CC(=O)CC(c2ccccc2)C1 (stereo unspecified),0.7,i,13*,40,5,x
CC1CCN(c2[nH]c(=S)c(C#N)c3c2CCCC3)CC1,-0.95,i,1,100*,28,0
CCOC(=O)Cc1csc(NC(=S)NC(=O)CC(C)C)n1,0.81,i,3,54*,8,0
O=C(Cc1cn2ccsc2n1)Nc1nc2c(s1)CN(Cc1ccccc1)CC2,0.21,i,2,-5,18,-1
